Key:
[1] = Antioxidant activity assessed as inhibition of copper-induced lipid peroxidation by Fe3(CN)6 method at 300 uM; format: functional; design: scale not given: the % may be the effect or the level left
[2] = system: HL-60; assay: Cytotoxicity against human HL60; format: functional, cell-based
Procedure, shortened: (§1)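 Five human cancer lines: HL-60 (leukemia), HepG2 (liver), MCF-7 (breast), DU-145 (prostate) and NCI-H460 (lung). IC50 given in μM ± SD from three experiments, each run in triplicate.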

[3] = system: HepG2; assay: Cytotoxicity against human HepG2; format: functional, cell-based; procedure, shortened: as §1
[4] = system: MCF7; assay: Cytotoxicity against human MCF7; format: functional, cell-based; procedure, shortened: as §1
[5] = system: DU-145; assay: Cytotoxicity against human DU145; format: functional, cell-based; procedure, shortened: as §1
[6] = system: NCI-H460; assay: Cytotoxicity against human NCI-H460; format: functional, cell-based; procedure, shortened: as §1

| SMILES | Activity [1] [%] | IC50 [2] [µM] | IC50 [3] [µM] | IC50 [4] [µM] | IC50 [5] [µM] | IC50 [6] [µM] |
| --- | --- | --- | --- | --- | --- | --- |
| C=C1CC[C@H]2C(C)(C)CCC[C@]2(C)[C@H]1C[C@@H](O)C1=CC(O)OC1=O (stereo partly specified) [ZERUMIN B] | 16.5 | 7.21 | 25.3 | 0.59 | 11.2 |  |
| Cc1cc(C(C)(C)C)c(O)c(C(C)(C)C)c1 | 99.9 |  |  |  |  |  |
| COc1cc(/C=C/C(=O)CC(=O)/C=C/c2ccc(O)c(OC)c2)ccc1O [CURCUMIN] | 96.5 | 34.2 | 35.5 | 10.4 | 20.6 | 27.6 |
| O=C(/C=C/c1ccc(O)cc1)CC(=O)/C=C/c1ccc(O)cc1 [BISDEMETHOXYCURCUMIN] | 93.3 | 25.1 | > 50 | 33.8 | 30.1 | 88.1 |
| COc1cc(/C=C/C(O)=C/C(=O)/C=C/c2ccc(O)cc2)ccc1O [DEMETHOXYCURCUMIN] | 93.8 | 24.2 | > 50 | 18.5 | 21.7 | 25.7 |
| COc1cc2ccc(=O)oc2cc1O [SCOPOLETIN] | 94.9 | > 50 | > 50 | > 50 | > 50 | > 50 |
| O=c1c(O)c(-c2ccc(O)c(O)c2)oc2cc(O)cc(O)c12 | 51.3 |  |  |  |  |  |
| C=C1CC[C@H]2C(C)(C)CCC[C@]2(C)[C@H]1C/C=C(/C=O)CC=O | 5.7 |  |  |  |  |  |
| C=C1CC[C@H]2C(C)(C)CCC[C@]2(C)[C@H]1C/C=C(/C=O)CC(OC)OC | 11.5 |  |  |  |  |  |
| O=C(/C=C/C=C/c1ccc(O)cc1)/C=C/c1ccc(O)cc1 | 92.9 |  |  |  |  |  |
| CC1(C)[C@@H](O[C@@H]2O[C@H](CO)[C@@H](O)[C@H](O)[C@H]2O)CC[C@]2(C)[C@H]3CC(C4=CCOC4=O)OC(O)[C@H]3CC[C@@H]12 (stereo partly specified) | 0 |  |  |  |  |  |
| Cc1c(C)c2c(c(C)c1O)CC[C@@](C)(CCC[C@H](C)CCC[C@H](C)CCCC(C)C)O2 | 45.2 |  |  |  |  |  |
